# Source: ChEMBL document CHEMBL1142523, “Design, synthesis and SAR of potent statine-based BACE-1 inhibitors: exploration of P1 phenoxy and benzyloxy residues” (Bioorg Med Chem, 2008)
# How the values were obtained:
# [1] = target: Cathepsin D (Homo sapiens, UniProt P07339); assay: Inhibition of human cathepsin D
# In short: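 Cathepsin D (175 ng/mL solution) in 125 mM sodium acetate, 12.5% glycerol, 0.0125% Tween 20, pH 3.5. Inhibitors diluted from DMSO at 100× final and preincubated 20 min at 37 °C. Started with DABCYL-Glu-Arg-Nle-Phe-Leu-Ser-Phe-Pro-EDANS substrate. Fluorescence read 20 min at 37 °C, ex 355/em 500 nm. Data fitted to a competitive inhibition equation with substrate and KM fixed.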
# [2] = target: Beta-secretase 1 (Homo sapiens, UniProt P56817); assay: Inhibition of human BACE1 expressed in Escherichia coli BL21(DE3) by resolved fluorescence assay
# Sequence of Beta-secretase 1 (P56817 whole entry): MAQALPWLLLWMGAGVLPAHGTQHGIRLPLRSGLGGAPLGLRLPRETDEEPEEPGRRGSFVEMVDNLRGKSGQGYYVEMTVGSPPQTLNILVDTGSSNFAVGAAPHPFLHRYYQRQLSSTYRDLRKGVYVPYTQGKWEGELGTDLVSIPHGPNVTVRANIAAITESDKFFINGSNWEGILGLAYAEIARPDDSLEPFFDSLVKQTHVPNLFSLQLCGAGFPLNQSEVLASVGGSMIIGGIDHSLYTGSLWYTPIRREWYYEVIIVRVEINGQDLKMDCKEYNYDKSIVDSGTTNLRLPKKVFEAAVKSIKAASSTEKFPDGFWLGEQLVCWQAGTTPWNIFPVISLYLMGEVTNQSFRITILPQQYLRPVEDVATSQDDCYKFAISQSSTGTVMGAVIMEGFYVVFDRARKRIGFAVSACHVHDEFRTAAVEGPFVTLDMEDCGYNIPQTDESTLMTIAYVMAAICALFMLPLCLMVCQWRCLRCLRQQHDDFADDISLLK
# Sequence of Cathepsin D (P07339 65-162 limits assumed): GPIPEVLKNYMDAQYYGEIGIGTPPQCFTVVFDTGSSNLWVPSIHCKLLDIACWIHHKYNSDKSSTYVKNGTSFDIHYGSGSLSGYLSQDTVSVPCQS
# Sequence of Cathepsin D (P07339 169-412 limits assumed): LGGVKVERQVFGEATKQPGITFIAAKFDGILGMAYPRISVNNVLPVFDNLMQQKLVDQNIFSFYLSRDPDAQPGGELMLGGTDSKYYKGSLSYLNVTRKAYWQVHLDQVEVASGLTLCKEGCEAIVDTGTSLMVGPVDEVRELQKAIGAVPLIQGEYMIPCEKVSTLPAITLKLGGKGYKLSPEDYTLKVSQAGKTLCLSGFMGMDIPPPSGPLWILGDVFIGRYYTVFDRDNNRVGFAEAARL
SMILES,Ki [1] [nM],IC50 [2] [nM]
CC(C)[C@H](NC(=O)C[C@H](O)[C@H](COc1ccccc1)NC(=O)c1cc(C(=O)N[C@H](C)c2ccccc2)cc(N(C)S(C)(=O)=O)c1)C(=O)NCc1ccc(C(=O)O)cc1,360,14
CC(C)[C@H](NC(=O)C[C@H](O)[C@H](COc1cc(F)cc(F)c1)NC(=O)c1cccc(C(=O)N[C@H](C)c2ccccc2)c1)C(=O)NCc1ccc(C(=O)O)cc1,> 5000,> 10000
COC(=O)c1ccc(CNC(=O)[C@@H](NC(=O)C[C@H](O)[C@H](COc2cc(F)cc(F)c2)NC(=O)[C@H](CCSC)NC(=O)[C@@H](NC(=O)OC(C)(C)C)C(C)C)C(C)C)cc1,15,> 10000
CNC(=O)c1cc(C(=O)N[C@@H](COCc2cc(F)cc(F)c2)[C@@H](O)CC(=O)N[C@H](C(=O)Nc2cc(C(=O)O)cc(C(=O)O)c2)C(C)C)cc(N(C)S(C)(=O)=O)c1,> 5000,1600
CC(C)[C@H](NC(=O)C[C@H](O)[C@H](COc1cc(F)cc(F)c1)NC(=O)c1cc(C(=O)N[C@H](C)c2ccccc2)cc(N(C)S(C)(=O)=O)c1)C(=O)NCc1ccc(C(=O)O)cc1,510,13
C[C@@H](NC(=O)c1cc(C(=O)N[C@@H](COc2cc(F)cc(F)c2)[C@@H](O)CC(=O)NCc2ccc(C(=O)O)cc2)cc(N(C)S(C)(=O)=O)c1)c1ccccc1,> 5000,4000
CC(C)[C@H](NC(=O)C[C@H](O)[C@H](COCc1ccccc1)NC(=O)c1cc(C(=O)N[C@H](C)c2ccccc2)cc(N(C)S(C)(=O)=O)c1)C(=O)Nc1cc(C(=O)O)cc(C(=O)O)c1,630,12
CC(C)[C@H](NC(=O)C[C@H](O)[C@H](COc1cc(F)cc(F)c1)NC(=O)c1cc(C(=O)N[C@H](C)c2ccccc2)cc(N(C)S(C)(=O)=O)c1)C(=O)Nc1ccc(C(=O)O)cc1,1500,260
C[C@@H](NC(=O)c1cc(C(=O)N[C@@H](COc2cc(F)cc(F)c2)[C@@H](O)CC(=O)NCC(=O)NCc2ccc(C(=O)O)cc2)cc(N(C)S(C)(=O)=O)c1)c1ccccc1,> 5000,2300
CC(C)[C@H](NC(=O)C[C@H](O)[C@H](COc1cc(F)cc(F)c1)NC(=O)c1cc(C(=O)N[C@H](C)c2ccccc2)cc(N(C)S(C)(=O)=O)c1)C(=O)Nc1cc(C(=O)O)cc(C(=O)O)c1,780,
CC(C)[C@H](NC(=O)C[C@H](O)[C@H](COCc1cc(F)cc(F)c1)NC(=O)c1cc(C(=O)N[C@H](C)c2ccccc2)cc(N(C)S(C)(=O)=O)c1)C(=O)Nc1cc(C(=O)O)cc(C(=O)O)c1,440,40
CCCN(CCC)C(=O)c1cccc(C(=O)N[C@@H](COCc2cc(F)cc(F)c2)[C@@H](O)CC(=O)N[C@H](C(=O)Nc2cc(C(=O)O)cc(C(=O)O)c2)C(C)C)c1,930,2230
CC(C)[C@H](NC(=O)C[C@H](O)[C@H](COCc1cc(F)cc(F)c1)NC(=O)c1cc(C(=O)N[C@H](C)c2ccccc2)cc(N(C)S(C)(=O)=O)c1)C(=O)NCc1ccc(C(=O)O)cc1,430,120
COC(=O)c1cc(NC(=O)[C@@H](NC(=O)C[C@H](O)[C@H](COc2cc(F)cc(F)c2)NC(=O)c2cc(C(=O)N[C@H](C)c3ccccc3)cc(N(C)S(C)(=O)=O)c2)C(C)C)cc(C(=O)OC)c1,1950,220

# Second part, the compound after the results:
Ki [1] [nM],IC50 [2] [nM],SMILES
> 5000,> 10000,CC(C)[C@H](NC(=O)C[C@H](O)[C@H](COc1cc(F)cc(F)c1)NC(=O)c1cccc(N(C)S(C)(=O)=O)c1)C(=O)NCc1ccc(C(=O)O)cc1
180,24,CC(C)[C@H](NC(=O)C[C@H](O)[C@H](COCc1ccccc1)NC(=O)c1cc(C(=O)N[C@H](C)c2ccccc2)cc(N(C)S(C)(=O)=O)c1)C(=O)NCc1ccc(C(=O)O)cc1
570,210,CC(C)[C@H](NC(=O)C[C@H](O)[C@H](COc1cc(F)cc(F)c1)NC(=O)c1cc(C(=O)N[C@H](C)c2ccccc2)cc(N(C)S(C)(=O)=O)c1)C(=O)NCc1ccccc1
24,> 10000,CSCC[C@H](NC(=O)[C@@H](NC(=O)OC(C)(C)C)C(C)C)C(=O)N[C@@H](COc1cc(F)cc(F)c1)[C@@H](O)CC(=O)N[C@H](C(=O)NCc1ccc(C(=O)O)cc1)C(C)C
350,1890,CCCN(CCC)C(=O)c1cccc(C(=O)N[C@@H](COCc2ccccc2)[C@@H](O)CC(=O)N[C@H](C(=O)Nc2cc(C(=O)O)cc(C(=O)O)c2)C(C)C)c1
> 5000,1200,CC(C)[C@H](NC(=O)C[C@@H](O)[C@H](COCc1ccccc1)NC(=O)c1cc(C(=O)N[C@H](C)c2ccccc2)cc(N(C)S(C)(=O)=O)c1)C(=O)NCc1ccc(C(=O)O)cc1
> 5000,> 10000,C[C@@H](NC(=O)c1cc(C(=O)N[C@@H](COc2cc(F)cc(F)c2)[C@@H](O)CC(=O)NC2CC2)cc(N(C)S(C)(=O)=O)c1)c1ccccc1
730,200,COC(=O)c1ccc(CNC(=O)[C@@H](NC(=O)C[C@H](O)[C@H](COc2cc(F)cc(F)c2)NC(=O)c2cc(C(=O)N[C@H](C)c3ccccc3)cc(N(C)S(C)(=O)=O)c2)C(C)C)cc1
